{"source": "ChEMBL document CHEMBL2331137", "about": "“Scopoletin and scopolin isolated from Artemisia iwayomogi suppress differentiation of osteoclastic macrophage RAW 264.7 cells by scavenging reactive oxygen species” (J Nat Prod, 2013)", "key": {"[1]": {"system": "HepG2", "experiment": "Antioxidant activity against […]-induced intracellular oxidative stress in human HepG2 cells assessed as DCF fluorescence intensity at 1 to 10 uM", "type": "functional, cell-based", "outline": "(§1)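 HepG2 cells cultured 24 h in DMEM, then given compounds (1–10 μM, in DMSO) for 30 min and washed. Stress induced in HBSS with 60 μM AAPH or 1 mM H2O2 for 30 min. DCFH-DA added at 40 μM final, 30 min at 37 °C in the dark; DCF read at Ex 485/Em 535 nm. Trolox 10 μM as reference; % of untreated cells, n = 3.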"}, "[2]": {"system": "RAW264.7", "experiment": "Cytotoxicity against mouse RAW264.7 cells at 1 to 10 uM for 5 days by MTT assay", "type": "cell-based", "conditions": "raw264.7, 120 h", "outline": "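MTT assay: RAW 264.7 cells (2 × 10^4 cells/mL) in DMEM with 10% FBS at 37 °C, 5% CO2, treated with 1–10 μM samples for 5 days. MTT then added for 1 h at 37 °C, formazan dissolved in DMSO, A570 read; percentage proliferation calculated.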"}, "[3]": {"system": "RAW264.7", "experiment": "Inhibition of RANKL-induced superoxide anion level in mouse RAW264.7 cells at 10 uM by DHE fluorescence intensity assay (reference value: 176.7%); values are per cent of control"}, "[4]": {"system": "RAW264.7", "experiment": "Inhibition of RANKL-induced ROS generation in mouse RAW264.7 cells at 10 uM by DCF fluorescence intensity assay (reference value: 143.7%); values are per cent of control"}, "[5]": {"system": "HepG2", "experiment": "Antioxidant activity against H2O2-induced intracellular oxidative stress in human HepG2 cells assessed as DCF fluorescence intensity at 1 to 10 uM", "type": "functional, cell-based", "outline": "as §1"}, "[6]": {"system": "RAW264.7", "experiment": "Antiosteoporotic activity in mouse RAW264.7 cells assessed as inhibition of RANKL-induced osteoclastogenesis measured as reduction in TRAP activity for 5 days by ELISA", "type": "functional, cell-based", "outline": "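RAW 264.7 cells differentiated 5 days with 50 ng/mL RANKL plus test samples, medium changed every 2 days. Cells then washed with ice-cold PBS, fixed in 3.5% formaldehyde (10 min) and ethanol–acetone 1:1 (1 min). They were incubated 1 h in 50 mM citrate pH 4.5 with 10 mM sodium tartrate and 6 mM PNPP, stopped in 0.1 N NaOH, A405. Expressed as % of untreated control; n = 3.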"}, "[7]": {"system": "RAW264.7", "experiment": "Inhibition of hydrogen peroxide level in RANKL-treated mouse RAW264.7 cells at 10 uM by DHR fluorescence intensity assay", "type": "functional, cell-based"}, "[8]": {"system": "RAW264.7", "experiment": "Antiosteoporotic activity in mouse RAW264.7 cells assessed as inhibition of RANKL-induced osteoclastogenesis measured as reduction in TRAP number for 5 days by light microscopy", "type": "functional, cell-based", "outline": "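RAW 264.7 cells seeded at 3 × 10^4/well and given test samples in differentiation medium with 50 ng/mL RANKL, changed every 2 days, for 5 days. Cells fixed in 3.5% formaldehyde 10 min and stained 1 h at 37 °C with a leukocyte acid phosphatase kit. TRAP-positive cells with ≥3 nuclei counted by light microscopy. Expressed as % of RANKL-treated cells; mean ± SD, n = 3.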"}, "[9]": {"experiment": "Antioxidant activity assessed as trolox equivalents of peroxyl radical scavenging activity at 1 uM by ORAC assay", "type": "functional", "outline": "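ORAC: fluorescein (40 nM final) exposed to AAPH (20 mM final) as peroxyl radical source, fluorescence recorded every 2 min relative to the initial reading. Net area under the decay curve versus blank computed and expressed as Trolox equivalents, with Trolox at 1 μM as reference; three experiments.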"}, "[10]": {"experiment": "Antioxidant activity assessed as reduction of Cu2+ to Cu+ measured as copper (I) level at 1 uM measured for 1 hr", "type": "functional", "outline": "(§2)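 Copper-reducing assay: compounds in ethanol mixed with 0.5 mM CuCl2 and 0.75 mM neocuproine (Cu+ chelator) in 10 mM phosphate buffer. Absorbance at 454 nm read for 1 h; reducing capacity expressed in μM. Trolox as reference; mean ± SD of three experiments.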"}, "[11]": {"experiment": "Antioxidant activity assessed as reduction of Cu2+ to Cu+ measured as copper (I) level at 10 uM measured for 1 hr (reference value: 2.1 uM)", "type": "functional", "outline": "as §2"}}, "note": "The source made the active and inactive calls. No cut-off for these calls is given here.", "data": [{"molecule": "COc1cc2ccc(=O)oc2cc1O", "note": "[SCOPOLETIN]", "values": [{"measurement": "Activity", "setting": "[1]", "value": "Active"}, {"measurement": "Activity", "setting": "[2]", "value": "Non-toxic"}, {"measurement": "level, % of control at 10 µM", "setting": "[3]", "value": 158, "unit": "%"}, {"measurement": "level, % of control at 10 µM", "setting": "[4]", "value": 132, "unit": "%"}, {"measurement": "Activity", "setting": "[5]", "value": "Active"}, {"measurement": "inhibition", "setting": "[6]", "value": "Dose-dependent effect"}, {"measurement": "inhibition", "setting": "[7]", "value": "inactive"}, {"measurement": "inhibition", "setting": "[8]", "value": "Dose-dependent effect"}, {"measurement": "Activity", "setting": "[9]", "value": 3.3, "unit": "equiv"}, {"measurement": "Activity", "setting": "[10]", "value": "Active"}]}, {"molecule": "COc1cc2ccc(=O)oc2cc1O[C@@H]1O[C@H](CO)[C@@H](O)[C@H](O)[C@H]1O", "note": "[SCOPOLIN]", "values": [{"measurement": "Activity", "setting": "[2]", "value": "Non-toxic"}, {"measurement": "level, % of control at 10 µM", "setting": "[3]", "value": 149, "unit": "%"}, {"measurement": "Activity", "setting": "[11]", "value": "inactive"}, {"measurement": "level, % of control at 10 µM", "setting": "[4]", "value": 127, "unit": "%"}, {"measurement": "Activity", "setting": "[5]", "value": "Active"}, {"measurement": "inhibition", "setting": "[6]", "value": "Dose-dependent effect"}, {"measurement": "inhibition", "setting": "[7]", "value": "inactive"}, {"measurement": "inhibition", "setting": "[8]", "value": "Dose-dependent effect"}, {"measurement": "Activity", "setting": "[9]", "value": 0.4, "unit": "equiv"}]}, {"molecule": "Cc1c(C)c2c(c(C)c1O)CCC(C)(C(=O)O)O2", "note": "(stereo not given)", "values": [{"measurement": "Activity", "setting": "[10]", "value": 1.5, "unit": "µM"}]}]}
